Here are results for two molecules from publication PMC6863147 (Clinical cancer research : an official journal of the …, 2019).

Broadly, the half-life is the time in which the quantity being followed falls by half.

For data set [1], the system named is recurrent RB-positive glioblastoma. The conditions noted are these: 22 patients; cited from earlier work.
Data set [2] has as its system apoptotic marker cleaved caspase-3. The experiment in a line: tumor pharmacodynamics, cleaved caspase-3 immunohistochemistry. The conditions noted are these: P = 0.19. The data set is classed as in vivo, human. Summed up: (§1)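 Patients took 900 mg/d oral for 5 days, with resection 2, 8 or 24 h after the last dose. Surgical FFPE tissue and matched archival tissue from the initial resection were stained together on an automated platform, with positive and no-primary controls. Antibodies: pRB 1:400, pFOXM1 1:200, MIB-1 1:100, cleaved caspase-3 1:300. Nuclear % positive cells were compared by paired t-test on log values (two-sided 5%), also after normalising to the untreated historical-control median, overall and per arm.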

The test system of another data set is recurrent glioblastoma. The experiment in a line: pharmacokinetic/pharmacodynamic-guided expansion cohort, clinical response. The data set is classed as in vivo, human.
Data set [3] concerns phosphorylation of FOXM1 (pFOXM1). The experiment in a line: tumor pharmacodynamics, pFOXM1 immunohistochemistry. The data set is classed as in vivo, human. To be noted: P = 0.142, primarily at 8-hour postdose. Summed up:
as §1

Another data set relates to p4EBP1. The experiment in a line: longitudinal tissue analysis, p4EBP1 immunohistochemistry. The data set is classed as in vivo, human. To be noted: 3 patients.
Data set [4] relates to proliferative marker MIB-1. The experiment in a line: tumor pharmacodynamics, MIB-1 immunohistochemistry. The data set is classed as in vivo, human. The conditions noted are these: vs archival tissue, P = 0.039. Summed up: as §1
Data set [5] is described as follows: plasma pharmacokinetics in recurrent glioblastoma patients. The data set is classed as in vivo, human. Summed up:
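Patients took 900 mg oral daily. Blood was drawn before dosing and 0.5, 1, 2, 4, 6, 8 and 24 h after the fourth dose. Plasma was held at −80 °C. Totals were measured by validated LC-MS/MS, and unbound levels as total × fraction unbound (equilibrium dialysis). Noncompartmental analysis gave Cmax, Tmax, AUCτ and CL/F (dose/AUCτ), summarised as mean, median, range and coefficient of variation.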

Data set [6] in a line: safety and tolerability in glioblastoma patients. The conditions noted are these: human, in vivo.
The test system of another data set is CDK4/6. The conditions noted are these: read-out: in vitro IC50 for inhibition of CDK4/6 kinase activity; cited from earlier work.
The subject of the next data set is pS6. The experiment in a line: longitudinal tissue analysis, pS6 immunohistochemistry. The data set is classed as in vivo, human. To be noted: 3 patients. In short, it runs like this:
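Samples were from expansion-cohort patients (600 mg daily, 21 days on/7 off) re-resected at recurrence. Enhancing tumor was collected. Archival, Phase 0 surgical and post-treatment FFPE tissue was immunostained on an automated platform (anti-pS6 1:100). The software nuclear function quantified % positive cells.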

For data set [7], the system named is phosphorylation of RB (pRB). The experiment in a line: tumor pharmacodynamics, pRB immunohistochemistry. The data set is classed as in vivo, human. Summed up:
as §1

Data set [8] is classed as in vivo, human.
Where [9] appears, read: 2 to 24 hours after fifth 900 mg dose.
Setting [10] is: human, non-enhancing tumor region, oral, 900 mg.

“And” between values parts separate entries of the source, which are not always exact repeats. Equal entries are not always repeated.

As for `CC(=O)c1c(C)c2cnc(Nc3ccc(N4CCNCC4)cn3)nc2n(C2CCCC2)c1=O` [Palbociclib], the “clinical efficacy in terms of prolonging PFS” value in data set [1] was “limited clinical efficacy”.
Take `CN(C)C(=O)c1cc2cnc(Nc3ccc(N4CCNCC4)cn3)nc2n1C1CCCC1` [ribociclib, Ribociclib]: the “cleaved caspase-3 change after Phase 0 exposure” value in [2] is “trended towards a concomitant increase”. Moreover, in the data set with recurrent glioblastoma (6 of 8 patients with histologically evident recurrence), the “Phase 0 responders based on pharmacokinetic and pharmacodynamic results” value amounted to 75%. In the data set on recurrent glioblastoma (expansion cohort, 6 patients), the PFS6 is 16.7% and the “median OS” value worked out at 7.8 months. Moreover, the “median PFS” value in the data set with recurrent glioblastoma (expansion cohort, 6 patients, 600 mg daily 21 days on/7 days off) was determined as 9.7 weeks. In the data set on recurrent glioblastoma (recurrent glioblastoma), the “clinical efficacy of monotherapy” value was “limited clinical efficacy”. Moreover, in data set [3], the “pFOXM1 levels after normalization with historical control samples” value was “downward trend”. This molecule came in with a p4EBP1 positive cells with p4EBP1 (matched Phase 0 samples) of 2.8%. This molecule also registered a p4EBP1 positive cells in the data set with p4EBP1 (post-treatment specimens) of 31.2%. In addition, in [4], the “MIB-1 change after Phase 0 exposure” value is reported as “significantly reduced”. For the same molecule, the half-life in data set [5] (human, plasma, po, 900 mg) was 13.5 h. Besides, the “coefficient variation in drug exposure (Cmax, Ctrough, AUC0-24h)” value in data set [5] (inter-individual, among 12 patients) is “about 50%”. For the same molecule, in data set [5] (steady-state, 900 mg daily), the “fluctuation of unbound plasma concentration, trough to peak” value is 3.4 fold; the “unbound plasma concentration, mean peak level” value was 440 nM; the “unbound plasma concentration, mean trough level” value amounted to 130 nM. Moreover, in data set [6], the maximum tolerated dose was 900 mg daily. In the data set with CDK4/6, the IC50 is 40 nM. This molecule displayed a pS6 positive cells in the data set with pS6 (matched Phase 0 samples) of 21.3%. The molecule further showed a pS6 positive cells in the data set on pS6 (post-treatment specimens) of 36.7%. Besides, the “patients with > 20% decrease in pRB levels” value in [7] (9 of 12 Phase 0 patients, vs matched archival tissue) came out at 75%. Further, the “average decrease in pRB levels” value in data set [7] (12 treated patients, 900 mg/d for 5 days) was found to be 50%. Further, in data set [7] (Phase 0 operation specimens, 3 re-resected patients), the pRB positive cells was found to be 7.4%. In data set [7] (post-treatment (recurrence after monotherapy), 3 patients), this molecule yielded a pRB positive cells of 19.96%. Moreover, in data set [8] (setting [9]), the “mean unbound concentration in enhancing tumor region” value was 2.152 µmol/kg and 2.152 ± 1.559 µmol/kg; the “mean unbound concentration in non-enhancing tumor region” value is 0.560 µmol/kg and 0.560 ± 0.364 µmol/kg. In addition, in data set [8] (setting [10]), the concentration at 2 h is 510 nM, the concentration at 8 h was 600 nM and the concentration at 24 h worked out at 350 nM.
